Test results from ChEMBL document CHEMBL2346548, “Design, synthesis, and structure-activity relationship studies of tryptanthrins as antitubercular agents” (J Nat Prod, 2013).
≈ marks a conversion by molar mass, not a printed value.

What was measured:
Salmonella typhimurium [1] = test: Toxicity in Salmonella typhimurium TA100 assessed as compound level per well causing cytotoxicity at 0.25 to 240 ug/well in presence of rat liver S9 fraction; type: organism-based; conditions: salmonella enterica subsp. enterica serovar typhimurium
Method in brief: (§1)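 MicroAmes: strains preincubated with or without Aroclor-induced rat liver S9, duplicate wells, six concentrations 0.25–250 μg equivalents/well; DMSO vehicle, 4-nitroquinoline-N-oxide (−S9) and 2-aminoanthracene (+S9) positive controls; revertant colonies counted; cytotoxicity noted as reduced revertants or background lawn; precipitation recorded.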

[2] = Oral bioavailability in Sprague-Dawley rat at 20 mg/kg; type: ADME, organism-based; conditions: in vivo
[3] = Elimination half life in Sprague-Dawley rat at 5 mg/kg, iv; type: ADME, organism-based; parameters: dose 5 mg/kg, route intravenous; conditions: in vivo, read-out: beta t1/2 (converted)
Method in brief: (§2)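 Male Sprague-Dawley rats (n = 3), single 5 mg/kg iv dose as solution in PEG300/DMSO 50:50; plasma sampled 0.083–24 h, LC-MS bioanalysis; noncompartmental analysis, means.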

[4] = AUC (0 to infinity) in Sprague-Dawley rat at 20 mg/kg, po; type: ADME, organism-based; parameters: time infinity, dose 20 mg/kg, route oral; conditions: plasma
[5] = Aqueous solubility in PBS buffer at pH 7.4 by HPLC method; type: physicochemical; conditions: PBS buffer, read-out: solubility
Method in brief: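 Compound at 200 μM final in 2% DMSO in PBS pH 7.4, shaken 24 h at room temperature; quantified by HPLC with photodiode array detection at 230 nm; duplicate, mean reported.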

[6] = Half life in C57BL/6 mouse at 40 mg/kg, po formulated in 0.5% methylcellulose; type: ADME, organism-based; parameters: dose 40 mg/kg, route oral; conditions: in vivo
Method in brief: (§3)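 Female C57BL/6 mice, single 40 mg/kg oral gavage; three mice per time point; plasma at 30 min to 24 h, LC-MS; noncompartmental parameters reported as means.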

[7] = Cmax in C57BL/6 mouse at 40 mg/kg, po formulated in 30% HP-beta-CD; type: ADME, organism-based; parameters: dose 40 mg/kg, route oral; conditions: in vivo; method in brief: as §3
[8] = tested on: Mycobacterium tuberculosis; test: Antitubercular activity against Mycobacterium tuberculosis Erdman ATCC 35801 infected in C57BL/6 mouse assessed as viable bacterial load in lung at 200 mg/kg twice daily through gavage 5 days per week for 4 weeks starting on 10th day post-infection (reference value: 6.49 +/- 0.10 log10CFU/lung); type: functional
[9] = Tmax in C57BL/6 mouse at 40 mg/kg, po formulated in 0.5% methylcellulose; type: ADME, organism-based; parameters: dose 40 mg/kg, route oral; conditions: in vivo; method in brief: as §3
[10] = Permeability across apical to basolateral side in human Caco2 cells incubated for 1 hr at 37 degC by HPLC-MS/MS method; type: ADME, cell-based; conditions: Caco-2
Method in brief: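 TC7 (Caco-2 subclone) monolayer; 10 μM compound in 1% DMSO in HBSS-MES pH 6.5 on apical donor side, basolateral receiver pH 7.4; shaken 1 h at 37 °C; receiver sampled, HPLC-MS/MS; duplicate means.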

[11] = Tmax in Sprague-Dawley rat at 20 mg/kg, po; type: ADME, organism-based; parameters: dose 20 mg/kg, route oral; conditions: in vivo
[12] = AUC (0 to infinity) in C57BL/6 mouse at 40 mg/kg, po formulated in 0.5% methylcellulose; type: ADME, organism-based; parameters: dose 40 mg/kg, route oral, time infinity; conditions: in vivo
[13] = Efflux ratio in human Caco2 cells incubated for 1 hr at 37 degC by HPLC-MS/MS method; type: ADME, cell-based; conditions: Caco-2
[14] = Cmax in C57BL/6 mouse at 40 mg/kg, po formulated in 0.5% methylcellulose; type: ADME, organism-based; parameters: dose 40 mg/kg, route oral; conditions: in vivo; method in brief: as §3
[15] = tested on: Mycobacterium tuberculosis; test: Antitubercular activity against non-replicating Mycobacterium tuberculosis H37Rv incubated for 10 days by LORA method; type: functional; conditions: 240 h
Method in brief: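 H37Rv carrying pFCA-luxAB was adapted to low oxygen by gradual self-depletion in a sealed, slowly stirred flask. It was then exposed to compounds for 10 days under anaerobic conditions. Cultures recovered for 28 h in ambient oxygen before n-decanal substrate was added and luminescence read. MIC was the lowest concentration giving a 90% reduction in luminescence versus untreated controls.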

Salmonella typhimurium [16] = test: Mutagenicity in Salmonella typhimurium TA98 assessed as mean revertant colonies at 0.25 to 240 ug/well in absence of rat liver S9 fraction; type: toxicity, organism-based; conditions: salmonella enterica subsp. enterica serovar typhimurium; method in brief: as §1
[17] = AUC (0 to infinity) in C57BL/6 mouse at 40 mg/kg, po formulated in 30% HP-beta-CD; type: ADME, organism-based; parameters: time infinity, dose 40 mg/kg, route oral; conditions: plasma
[18] = tested on: Mycobacterium tuberculosis; test: Antitubercular activity against Mycobacterium tuberculosis Erdman ATCC 35801 infected in C57BL/6 mouse assessed as viable bacterial load in spleen at 200 mg/kg/day through gavage 5 days per week for 4 weeks starting on 10th day post-infection (reference value: 4.79 +/- 0.21 log10CFU/spleen); type: functional
[19] = tested on: Mycobacterium tuberculosis; test: Antitubercular activity against Mycobacterium tuberculosis H37Rv incubated at 37 degC for 7 days by microplate alamar blue assay; type: functional; conditions: Mycobacterium tuberculosis, H37Rv, 168 h
Method in brief: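 Mtb H37Rv was grown in 7H9 broth with glycerol, Casitone, 10% OADC and 0.05% Tween 80 to OD600 0.4. Compounds were 2-fold serially diluted from DMSO stocks in 7H9, and wells were inoculated at 2 × 10⁵ CFU/mL. After 7 days at 37 °C, Alamar Blue was added and read after a further 24 h. MIC was the lowest concentration preventing the blue-to-pink change.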

[20] = Tmax in C57BL/6 mouse at 40 mg/kg, po formulated in 30% HP-beta-CD; type: ADME, organism-based; parameters: dose 40 mg/kg, route oral; conditions: in vivo; method in brief: as §3
[21] = Protein binding in human plasma at 10 uM incubated for 8 hrs at 37 degC by equilibrium dialysis method; type: ADME, cell-free; conditions: read-out: PPB (converted)
Method in brief: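 Equilibrium dialysis: 10 μM compound in 1% DMSO in human plasma vs 0.05 M phosphate buffer pH 7.5 across 12–14 K cutoff membrane, at least 8 h at 37 °C; HPLC-photodiode detection at 230 nm; duplicate means.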

Salmonella typhimurium [22] = test: Mutagenicity in Salmonella typhimurium TA98 assessed as mean revertant colonies at 0.25 to 240 ug/well in presence of rat liver S9 fraction; type: toxicity, organism-based; conditions: salmonella enterica subsp. enterica serovar typhimurium; method in brief: as §1
Vero = test: Cytotoxicity against african green monkey Vero cells; type: cell-based, Chlorocebus sabaeus; conditions: Chlorocebus sabaeus, Vero; read-out: IC50
[23] = Clearance in Sprague-Dawley rat at 5 mg/kg, iv; type: ADME, organism-based; parameters: dose 5 mg/kg, route intravenous; conditions: in vivo; method in brief: as §2
[24] = tested on: Mycobacterium tuberculosis; test: Antitubercular activity against Mycobacterium tuberculosis Erdman ATCC 35801 infected in C57BL/6 mouse assessed as viable bacterial load in spleen at 200 mg/kg twice daily through gavage 5 days per week for 4 weeks starting on 10th day post-infection (reference value: 4.79 +/- 0.21 log10CFU/spleen); type: functional
[25] = AUC (0 to infinity) in Sprague-Dawley rat at 5 mg/kg, iv; type: ADME, organism-based; parameters: time infinity, dose 5 mg/kg, route intravenous; conditions: plasma
[26] = Metabolic stability in human liver microsomes assessed as parent compound remaining at 1 uM incubated for 1 hr by HPLC-MS/MS method; type: ADME, Microsome; conditions: read-out: Stability
Method in brief: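 Pooled mixed-gender human liver microsomes (0.3 mg/mL protein), 1 μM compound with NADP-regenerating system in phosphate buffer pH 7.4, 1 h at 37 °C; parent measured at start and end by HPLC-MS/MS; duplicate means.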

[27] = Permeability across basolateral to apical side in human Caco2 cells incubated for 1 hr at 37 degC by HPLC-MS/MS method; type: ADME, cell-based; conditions: Caco-2
Salmonella typhimurium [28] = test: Toxicity in Salmonella typhimurium TA100 assessed as compound level per well causing cytotoxicity at 0.25 to 240 ug/well in absence of rat liver S9 fraction; type: organism-based; conditions: salmonella enterica subsp. enterica serovar typhimurium; method in brief: as §1
Salmonella typhimurium [29] = test: Mutagenicity in Salmonella typhimurium TA100 assessed as mean revertant colonies at 0.25 to 240 ug/well in absence of rat liver S9 fraction; type: toxicity, organism-based; conditions: salmonella enterica subsp. enterica serovar typhimurium; method in brief: as §1
Salmonella typhimurium [30] = test: Mutagenicity in Salmonella typhimurium TA100 assessed as mean revertant colonies at 0.25 to 240 ug/well in presence of rat liver S9 fraction; type: toxicity, organism-based; conditions: salmonella enterica subsp. enterica serovar typhimurium; method in brief: as §1
[31] = tested on: Mycobacterium tuberculosis; test: Antitubercular activity against Mycobacterium tuberculosis H37Rv incubated at 37 degC for 14 days in presence of 40% human serum by microplate alamar blue assay; type: functional; conditions: 336 h
Method in brief: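 This is the MABA run in 7H9 broth containing 40% human serum. Compounds were 2-fold serially diluted, and wells were inoculated with H37Rv at 2 × 10⁵ CFU/mL. Incubation was at 37 °C for 14 days, then Alamar Blue was added. MIC was the lowest concentration preventing the blue-to-pink colour change.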

[32] = Half life in Sprague-Dawley rat at 20 mg/kg, po; type: ADME, organism-based; parameters: dose 20 mg/kg, route oral; conditions: in vivo
[33] = tested on: Mycobacterium tuberculosis; test: Antitubercular activity against Mycobacterium tuberculosis Erdman ATCC 35801 infected in C57BL/6 mouse assessed as viable bacterial load in lung at 200 mg/kg/day through gavage 5 days per week for 4 weeks starting on 10th day post-infection (reference value: 6.49 +/- 0.10 log10CFU/lung); type: functional
[34] = Solubility in simulated gastric fluid at pH 1.5 by HPLC method; type: physicochemical
Method in brief: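 Compound at 200 μM final in 2% DMSO in simulated gastric fluid, shaken 24 h at room temperature; HPLC-photodiode array detection at 230 nm; duplicate means.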

[35] = Cmax in Sprague-Dawley rat at 20 mg/kg, po; type: ADME, organism-based; parameters: dose 20 mg/kg, route oral; conditions: in vivo
[36] = Volume of distribution in Sprague-Dawley rat at 5 mg/kg, iv; type: ADME, organism-based; parameters: dose 5 mg/kg, route intravenous; conditions: in vivo; method in brief: as §2
[37] = Solubility in simulated intestinal fluid at pH 7.6 by HPLC method; type: physicochemical
Method in brief: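 Simulated intestinal fluid medium; each analogue 200 μM final in 2% DMSO, shaken 24 h at room temperature, then HPLC with photodiode array read at 230 nm; duplicate, means given.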

SMILES: O=C1c2ccccc2-n2c1nc1c(c2=O)CCCC1
- Activity (Salmonella typhimurium [1]): >= 25 ug
- bioavailability [2]: 30.1%
- half-life [3]: 3.98 h
- AUC(0-inf) [4]: 19900 ng·h/mL
- solubility [5]: 54.9 µM (≈ 13.8 µg/mL)
- half-life [6]: 4.99 h
- Cmax [7]: 2260 ng/mL
- log10cfu [8]: 6.6
- Tmax [9]: 1.5 h
- Papp A→B at 1 h [10]: 85.4 ×10⁻⁶ cm/s
- Tmax [11]: 4.67 h
- AUC(0-inf) [12]: 5280 ng·h/mL
- efflux ratio at 1 h [13]: > 1
- Cmax [14]: 1930 ng/mL
- MIC90 [15]: 10.5 µg/mL (≈ 41.6 µM)
- Activity (Salmonella typhimurium [16]): Non-toxic
- AUC(0-inf) [17]: 2570 ng·h/mL
- log10cfu [18]: 4.88
- MIC [19]: 0.5 µg/mL (≈ 1.98 µM)
- Tmax [20]: 0.5 h
- fraction unbound at 8 h, 10 µM [21]: 0.043
- Activity (Salmonella typhimurium [22]): Non-toxic
- IC50 (Vero): 8.7 µg/mL (≈ 34.5 µM)
- clearance [23]: 5.67 mL/min/kg
- log10cfu [24]: 4.89
- AUC(0-inf) [25]: 16500 ng·h/mL
- remaining at 1 h, 1 µM [26]: 18%
- Papp B→A at 1 h [27]: 52.4 ×10⁻⁶ cm/s
- Activity (Salmonella typhimurium [28]): >= 25 ug
- Activity (Salmonella typhimurium [29]): Non-toxic
- Activity (Salmonella typhimurium [30]): Non-toxic
- MIC [31]: 1 µg/mL
- half-life [32]: 6.29 h
- log10cfu [33]: 6.5
- solubility [34]: 53 µM (≈ 13.4 µg/mL)
- Cmax [35]: 2030 ng/mL
- Vd [36]: 1.62 L/kg
- solubility [37]: 73.4 µM (≈ 18.5 µg/mL)
